# Experimental data pooled from the literature.
# Target: Activated CDC42 kinase 1 (TNK2, Homo sapiens, UniProt Q07912)
SMILES,assay,setting,remaining binding [%]
O=C(NCCCN1CCOCC1)c1ccc(Nc2ncc(Cl)c(-c3ccc(Cl)s3)n2)cc1,"binding, competition with immobilised ligand",1 µM,53
Nc1ncc2c(n1)-c1c([nH]c3ccc(C#CC4CC4)cc13)CCCC2,"binding, competition with immobilised ligand",1 µM,100
Cc1nc(Cc2cccc(C(F)(F)F)c2)sc1-c1ccc(C(N)=O)nc1,"cell-free assay, competition with immobilised ligand",1 µM,100
O=C(Nc1c[nH]nc1C(=O)NC1CCNCC1)c1cc(F)cc(F)c1,"binding, competition with immobilised ligand",1 µM,100
C[C@H](c1ccc(F)cc1)N(Cc1cccc(C(=O)O)c1)C(=O)c1cnc2ccccc2c1,"cell-free assay, competition with immobilised ligand",1 µM,100
CNC(=O)[C@@H]1CC[C@@H](n2c(-c3ccc4cnccc4c3)nc3ccc(C(=O)NCc4cccc(C(N)=O)c4)cc32)C1,"binding, competition with immobilised ligand",1 µM,100
F[C@@H]1CCN(c2nccc(-c3cnn4ncccc34)n2)C1,binding,1 µM,79
Cc1c(NC(=O)c2cc(C(N)=O)nc3cc(F)ccc23)c(C(F)(F)F)nn1Cc1ccc(C#N)cc1,"cell-free assay, competition with immobilised ligand",1 µM,71
O=C(c1ccc(Nc2nccc(-c3cc4ccccc4s3)n2)cc1)N1CCC(N2CCCC2)CC1,"binding, competition with immobilised ligand",1 µM,62
CNC(=O)c1cc(Oc2ccc(NC(=O)Nc3ccc(Cl)c(C(F)(F)F)c3)cc2)ccn1,"cell-free assay, competition with immobilised ligand",10 µM,89
CN(C)c1nccc(-c2cnn3ncccc23)n1,binding,1 µM,100
Cc1nc(Nc2ncc(C(=O)Nc3c(C)cccc3Cl)s2)cc(N2CCN(CCO)CC2)n1,"cell-free assay, competition with immobilised ligand",0.1 µM,4
CCS(=O)(=O)c1cc2cc(C[C@](O)(CC(C)(C)c3ccc(F)cc3C(N)=O)C(F)(F)F)[nH]c2cn1,"cell-free assay, competition with immobilised ligand",1 µM,100
COc1cc2ncnc(Nc3ccc(F)c(Cl)c3)c2cc1OCCCN1CCOCC1,"cell-free assay, competition with immobilised ligand",0.1 µM,100
CO[C@@H](C)c1c(Nc2ccc([C@H](N(C)C(=O)C3CCS(=O)(=O)CC3)C(F)(F)F)cc2)cnc2cc(Cl)nn12,"cell-free assay, competition with immobilised ligand",1 µM,100
CS(=O)(=O)CCNCc1ccc(-c2ccc3ncnc(Nc4ccc(OCc5cccc(F)c5)c(Cl)c4)c3c2)o1,"cell-free assay, competition with immobilised ligand",0.1 µM,100
N[C@@H]1CCN(c2nccc(-c3cnn4ncccc34)n2)C1,binding,1 µM,100
COc1ncc2cc3ccccc3nc2c1C#N,"cell-free assay, competition with immobilised ligand",5 µM,95
C[C@H]1CCN(c2nccc(-c3cnn4ncccc34)n2)C1,binding,1 µM,100
CC(=O)N1CCC(c2ccc(C(=O)NC(=N)N)cc2C(F)(F)F)CC1,"cell-free assay, competition with immobilised ligand",1 µM,100
CCN(CC)CCNC(=O)c1c(C)[nH]c(/C=C2\C(=O)Nc3ccc(F)cc32)c1C,"cell-free assay, competition with immobilised ligand",0.1 µM,93
CN(CCCC(F)(F)F)c1nccc(-c2cnn3ncccc23)n1,binding,1 µM,83
